Test results published in ChEMBL document CHEMBL1132297, “Novel cryptophycin antitumor agents: synthesis and cytotoxicity of fragment "B" analogues” (J Med Chem, 1999).

Tested on: CCRF-CEM
Experiment: In vitro cytotoxicity against human leukemia CCRF-CEM tumor cell lines
Format: functional, cell-based
In short: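 Log-phase cells seeded at 4.8×10^4 cells per well in RPMI-1640 with 10% dialyzed FBS and 25 mM HEPES. Compounds were dissolved in DMSO at 0.2 mg/mL, serially diluted 1:3 in DMSO, and added to duplicate wells; DMSO final 0.5%, with DMSO-only control wells. Exposure 72 h at 37 °C, 5% CO2. Suspension cells counted by Coulter counter; IC50 from dose–response curves.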

Compared with COc1ccc(C[C@H]2NC(=O)/C=C/C[C@@H]([C@H](C)C3O[C@@H]3c3ccccc3)OC(=O)[C@H](CC(C)C)OC(=O)C(C)(C)CNC2=O)cc1Cl (stereo not given in full), CC(C)C[C@@H]1OC(=O)C(C)(C)CNC(=O)[C@@H](Cc2ccc(O)c(Cl)c2)NC(=O)/C=C/C[C@@H]([C@H](C)[C@H]2O[C@@H]2c2ccccc2)OC1=O is 24-fold higher in IC50: 0.022 nM for the first, 0.52 nM for the second.

First: CC(C)C[C@@H]1OC(=O)C(C)(C)CNC(=O)[C@@H](CCc2ccccc2)NC(=O)/C=C/C[C@@H]([C@H](C)/C=C/c2ccccc2)OC1=O
Second: CC(C)C[C@@H]1OC(=O)C(C)(C)CNC(=O)[C@@H](Cc2ccccc2)NC(=O)/C=C/C[C@@H]([C@H](C)/C=C/c2ccccc2)OC1=O
The IC50 of the first is 4-fold higher: 1660 nM for the first, 412 nM for the second. The second is the more potent here.

First: CC(C)C[C@@H]1OC(=O)C(C)(C)CNC(=O)[C@@H](Cc2ccc(N)c(Cl)c2)NC(=O)/C=C/C[C@@H]([C@H](C)/C=C/c2ccccc2)OC1=O
Second: CC(C)C[C@@H]1OC(=O)C(C)(C)CNC(=O)[C@@H](Cc2ccc(O)c(Cl)c2)NC(=O)/C=C/C[C@@H]([C@H](C)/C=C/c2ccccc2)OC1=O
The IC50 of the first is 1.9-fold higher: 500 nM for the first, 269 nM for the second.

CC(C)C[C@@H]1OC(=O)C(C)(C)CNC(=O)[C@@H](Cc2ccc(I)cc2)NC(=O)/C=C/C[C@@H]([C@H](C)/C=C/c2ccccc2)OC1=O and CC(C)C[C@@H]1OC(=O)C(C)(C)CNC(=O)[C@@H](Cc2ccc(O)cc2)NC(=O)/C=C/C[C@@H]([C@H](C)/C=C/c2ccccc2)OC1=O are within 1.5-fold of each other in IC50: 607 nM for the first, 734 nM for the second.

CC(C)C[C@@H]1OC(=O)C(C)(C)CNC(=O)[C@@H](Cc2ccc(NC(=O)OCC3c4ccccc4-c4ccccc43)c(Cl)c2)NC(=O)/C=C/C[C@@H]([C@H](C)/C=C/c2ccccc2)OC1=O and CC(C)C[C@@H]1OC(=O)C(C)(C)CNC(=O)[C@@H](Cc2ccc(NC(=O)OCC3c4ccccc4-c4ccccc43)cc2)NC(=O)/C=C/C[C@@H]([C@H](C)/C=C/c2ccccc2)OC1=O cannot be ordered by IC50: over 1250 nM for the first, over 1200 nM for the second.

First: CC(C)C[C@@H]1OC(=O)C(C)(C)CNC(=O)[C@@H](COCc2ccccc2)NC(=O)/C=C/C[C@@H]([C@H](C)[C@H]2O[C@@H]2c2ccccc2)OC1=O
Second: CC(C)C[C@@H]1OC(=O)C(C)(C)CNC(=O)[C@@H](COCc2ccccc2)NC(=O)/C=C/C[C@@H]([C@H](C)[C@@H]2O[C@H]2c2ccccc2)OC1=O
The IC50 of the first is 3.9-fold lower: 249 nM for the first, 975 nM for the second.

CC(C)C[C@@H]1OC(=O)C(C)(C)CNC(=O)CNC(=O)/C=C/C[C@@H]([C@H](C)[C@H]2O[C@@H]2c2ccccc2)OC1=O and CC(C)C[C@@H]1OC(=O)C(C)(C)CNC(=O)[C@@H](C(C)C)NC(=O)/C=C/C[C@@H]([C@H](C)[C@H]2O[C@@H]2c2ccccc2)OC1=O cannot be ordered by IC50: over 1940 nM for the first, over 1800 nM for the second.

Compared with CC(C)C[C@@H]1OC(=O)C(C)(C)CNC(=O)[C@@H](c2ccc(O)cc2)NC(=O)/C=C/C[C@@H]([C@H](C)/C=C/c2ccccc2)OC1=O, CC(C)C[C@@H]1OC(=O)C(C)(C)CNC(=O)[C@@H](c2ccc(O)cc2)NC(=O)/C=C/C[C@@H]([C@H](C)[C@H]2O[C@@H]2c2ccccc2)OC1=O is lower in IC50: over 1690 nM for the first, 274 nM for the second.

First: CC(C)C[C@@H]1OC(=O)C(C)(C)CNC(=O)[C@@H](Cc2cccc3ccccc23)NC(=O)/C=C/C[C@@H]([C@H](C)[C@@H]2O[C@H]2c2ccccc2)OC1=O
Second: CC(C)C[C@@H]1OC(=O)C(C)(C)CNC(=O)[C@@H](Cc2cccc3ccccc23)NC(=O)/C=C/C[C@@H]([C@H](C)[C@H]2O[C@@H]2c2ccccc2)OC1=O
The IC50 of the first is 9.3-fold higher: 327 nM for the first, 35 nM for the second. The second is the more potent here.

Compared with CC(C)C[C@@H]1OC(=O)C(C)(C)CNC(=O)[C@@H](Cc2ccc(O)c(O)c2)NC(=O)/C=C/C[C@@H]([C@H](C)/C=C/c2ccccc2)OC1=O, COc1ccc(C[C@H]2NC(=O)/C=C/C[C@@H]([C@H](C)/C=C/c3ccccc3)OC(=O)[C@H](CC(C)C)OC(=O)C(C)(C)CNC2=O)cc1Cl is 94-fold lower in IC50: 1300 nM for the first, 13.8 nM for the second. The second is the more potent here.

First: CC(C)C[C@@H]1OC(=O)C(C)(C)CNC(=O)[C@@H](Cc2ccc(O)cc2)NC(=O)/C=C/C[C@@H]([C@H](C)[C@H]2O[C@@H]2c2ccccc2)OC1=O
Second: CC(C)C[C@@H]1OC(=O)C(C)(C)CNC(=O)[C@@H](Cc2ccc(N)cc2)NC(=O)/C=C/C[C@@H]([C@H](C)[C@H]2O[C@@H]2c2ccccc2)OC1=O
The IC50 of the first is 2.5-fold lower: 4.11 nM for the first, 10.1 nM for the second. The first is the more potent here.

CC(C)C[C@@H]1OC(=O)C(C)(C)CNC(=O)[C@@H](Cc2cccc3ccccc23)NC(=O)/C=C/C[C@@H]([C@H](C)/C=C/c2ccccc2)OC1=O and CC(C)C[C@@H]1OC(=O)C(C)(C)CNC(=O)[C@@H](Cc2ccc3ccccc3c2)NC(=O)/C=C/C[C@@H]([C@H](C)/C=C/c2ccccc2)OC1=O cannot be ordered by IC50: over 1570 nM for the first, over 1570 nM for the second.

First: CC(C)C[C@@H]1OC(=O)C(C)(C)CNC(=O)[C@@H](CCc2ccccc2)NC(=O)/C=C/C[C@@H]([C@H](C)[C@H]2O[C@@H]2c2ccccc2)OC1=O
Second: CC(C)C[C@@H]1OC(=O)C(C)(C)CNC(=O)[C@@H](CCc2ccccc2)NC(=O)/C=C/C[C@@H]([C@H](C)[C@@H]2O[C@H]2c2ccccc2)OC1=O
The IC50 of the first is lower: 598 nM for the first, over 1620 nM for the second.

CC(C)C[C@@H]1OC(=O)C(C)(C)CNC(=O)[C@@H](C(C)C)NC(=O)/C=C/C[C@@H]([C@H](C)/C=C/c2ccccc2)OC1=O and CC(C)C[C@@H]1OC(=O)C(C)(C)CNC(=O)[C@@H]([C@H](C)O)NC(=O)/C=C/C[C@@H]([C@H](C)/C=C/c2ccccc2)OC1=O cannot be ordered by IC50: over 1850 nM for the first, over 1840 nM for the second.

Going from CC(C)C[C@@H]1OC(=O)C(C)(C)CNC(=O)[C@@H](Cc2ccc3ccccc3c2)NC(=O)/C=C/C[C@@H]([C@H](C)[C@H]2O[C@@H]2c2ccccc2)OC1=O to CC(C)C[C@@H]1OC(=O)C(C)(C)CNC(=O)[C@@H](Cc2ccc3ccccc3c2)NC(=O)/C=C/C[C@@H]([C@H](C)[C@@H]2O[C@H]2c2ccccc2)OC1=O, the IC50 rises from 48 nM to 866 nM (18-fold).

Compared with CC(C)C[C@@H]1OC(=O)C(C)(C)CNC(=O)[C@@H](Cc2ccc(N(C)C)c(Cl)c2)NC(=O)/C=C/C[C@@H]([C@H](C)[C@H]2O[C@@H]2c2ccccc2)OC1=O, CC(C)C[C@@H]1OC(=O)C(C)(C)CNC(=O)[C@@H](Cc2ccc(N)c(Cl)c2)NC(=O)/C=C/C[C@@H]([C@H](C)[C@H]2O[C@@H]2c2ccccc2)OC1=O is 11-fold higher in IC50: 0.054 nM for the first, 0.58 nM for the second. The first is the more potent here.

First: CC(C)C[C@@H]1OC(=O)C(C)(C)CNC(=O)[C@H]2CCCN2C(=O)/C=C/C[C@@H]([C@H](C)/C=C/c2ccccc2)OC1=O
Second: CC(C)C[C@@H]1OC(=O)C(C)(C)CNC(=O)[C@H]2CCCN2C(=O)/C=C/C[C@@H]([C@H](C)[C@H]2O[C@@H]2c2ccccc2)OC1=O
The IC50 of the first is higher: over 1860 nM for the first, 1350 nM for the second.

First: CC(C)C[C@@H]1OC(=O)C(C)(C)CNC(=O)CNC(=O)/C=C/C[C@@H]([C@H](C)/C=C/c2ccccc2)OC1=O
Second: CC(C)C[C@@H]1OC(=O)C(C)(C)CNC(=O)[C@@H](Cc2cccnc2)NC(=O)/C=C/C[C@@H]([C@H](C)/C=C/c2ccccc2)OC1=O
The IC50 of the first is higher: over 2000 nM for the first, 997 nM for the second. The second is the more potent here.

First: CC(C)C[C@@H]1OC(=O)C(C)(C)CNC(=O)[C@@H](Cc2ccc(NC(=O)OCC3c4ccccc4-c4ccccc43)c(Cl)c2)NC(=O)/C=C/C[C@@H]([C@H](C)C2OC2c2ccccc2)OC1=O (stereo not given in full)
Second: CC(C)C[C@@H]1OC(=O)C(C)(C)CNC(=O)[C@@H](Cc2ccc(NC(=O)OCC3c4ccccc4-c4ccccc43)cc2)NC(=O)/C=C/C[C@@H]([C@H](C)C2OC2c2ccccc2)OC1=O (stereo not given in full)
The IC50 of the first is 7.5-fold lower: 15.3 nM for the first, 115 nM for the second.

Going from CC(C)C[C@@H]1OC(=O)C(C)(C)CNC(=O)[C@@H](COCc2ccccc2)NC(=O)/C=C/C[C@@H]([C@H](C)/C=C/c2ccccc2)OC1=O to CC(C)C[C@@H]1OC(=O)C(C)(C)CNC(=O)[C@@H](Cc2ccc(N)cc2)NC(=O)/C=C/C[C@@H]([C@H](C)/C=C/c2ccccc2)OC1=O, the IC50 rises from 856 nM to 1540 nM (1.8-fold).

Going from CC(C)C[C@@H]1OC(=O)C(C)(C)CNC(=O)[C@@H](Cc2ccccc2)NC(=O)/C=C/C[C@@H]([C@H](C)[C@H]2O[C@@H]2c2ccccc2)OC1=O to CC(C)C[C@@H]1OC(=O)C(C)(C)CNC(=O)[C@@H](Cc2ccc(O)c(Cl)c2)NC(=O)/C=C/C[C@@H]([C@H](C)[C@@H]2O[C@H]2c2ccccc2)OC1=O, the IC50 rises from 0.183 nM to 31 nM (170-fold). The first is the more potent here.

First: CC(C)C[C@@H]1OC(=O)C(C)(C)CNC(=O)[C@@H](CC2CCCCC2)NC(=O)/C=C/C[C@@H]([C@H](C)[C@H]2O[C@@H]2c2ccccc2)OC1=O
Second: CC(C)C[C@@H]1OC(=O)C(C)(C)CNC(=O)[C@@H](CC2CCCCC2)NC(=O)/C=C/C[C@@H]([C@H](C)/C=C/c2ccccc2)OC1=O
The IC50 of the first is lower: 8.8 nM for the first, over 1680 nM for the second.

Work on CC(C)C[C@@H]1OC(=O)C(C)(C)CNC(=O)[C@@H]([C@H](C)O)NC(=O)/C=C/C[C@@H]([C@H](C)[C@H]2O[C@@H]2c2ccccc2)OC1=O yielded an IC50 of 1060 nM.
